Assay outcomes as filed in PubChem.
KCNK9 block – blocks the human KCNK9 two-pore domain potassium channel; B-score at 10 µM; HEK293 KCNK9, FluxOR thallium flux fluorescence; hits give low values; actives 1.2% (n = 310,000); Q9NPC2;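 active means ratio B-score over 3 SD below the library mean, with starting fluorescence within 5 SD of its mean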;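 further: negative B-score means less thallium flux so channel inhibition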
Target sequence (Q9NPC2 whole entry, looked up, the tested form may be a part): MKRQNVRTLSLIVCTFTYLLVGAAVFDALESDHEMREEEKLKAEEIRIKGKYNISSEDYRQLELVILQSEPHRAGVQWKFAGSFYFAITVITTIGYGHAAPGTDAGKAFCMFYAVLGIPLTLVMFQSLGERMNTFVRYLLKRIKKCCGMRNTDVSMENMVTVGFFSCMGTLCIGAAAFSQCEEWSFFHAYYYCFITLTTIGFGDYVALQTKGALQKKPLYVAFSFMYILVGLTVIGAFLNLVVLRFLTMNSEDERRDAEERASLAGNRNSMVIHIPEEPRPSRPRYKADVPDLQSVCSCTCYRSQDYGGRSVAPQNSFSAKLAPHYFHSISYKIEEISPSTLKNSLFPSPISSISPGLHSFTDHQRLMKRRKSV
KCNK3 block – human KCNK3 channel inhibition, primary screen. CHO-KCNK3 thallium flux, FluxOR fluorescence; hits give low values. B-score at 10 µM. actives 0.84% (n = 340,000). AID 602410;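 active means B-score under library mean minus 4 SD, starting fluorescence ratio at most library mean plus 5 SD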;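 further: more negative B-score means stronger inhibition of thallium flux through KCNK3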
PHOSPHO1 inh – inhibitors of human PHOSPHO1 phosphatase; Q8TCT1; recombinant PHOSPHO1, absorbance phosphatase assay; inhibition, % at 13.3 µM; actives 1.1% (n = 290,000); AID 1565; in the data active means inhibition above about 60%
Target sequence (Q8TCT1 whole entry, looked up): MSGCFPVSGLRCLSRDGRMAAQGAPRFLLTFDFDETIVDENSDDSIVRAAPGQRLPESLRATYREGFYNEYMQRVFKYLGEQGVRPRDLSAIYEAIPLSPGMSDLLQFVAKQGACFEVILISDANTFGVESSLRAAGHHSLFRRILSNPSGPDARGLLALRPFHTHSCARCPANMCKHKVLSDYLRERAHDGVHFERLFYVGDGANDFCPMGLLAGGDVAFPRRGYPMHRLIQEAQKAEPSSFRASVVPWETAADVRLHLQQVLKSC
KCNQ1 inh – human KCNQ1 channel inhibition; CHO-K1 KCNQ1, FluxOR thallium flux fluorescence; hits give high values; actives 1.3% (n = 310,000); B-score at 10 µM; P51787; AID 2642;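 active means compounds whose thallium flux B-score, printed positive for inhibition, exceeds three library SD while starting fluorescence stays within three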;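 further: channel opened by potassium depolarization with thallium stimulus after 20 min compound exposure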
hERG protect – shields human hERG channel from block by proarrhythmic agents; CHO-hERG, FluxOR thallium flux, dofetilide IC70 present; activation (rescue from dofetilide block), less the hit threshold, % at 10 µM; actives 0.51% (n = 310,000);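 active means activation above the mean of controls blocked by dofetilide plus 5 SD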;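 further: thallium influx through hERG after potassium depolarization seen as dye fluorescence rise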
KCNQ1 pot – human KCNQ1 channel potentiation or activation. P51787. CHO-K1 KCNQ1, thallium flux FluxOR fluorescence; hits give high values. B-score at 10 µM. actives 0.35% (n = 310,000). AID 2648;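 active means fluorescence ratio B-score, a plate-corrected score, at least three library SD, with initial intensity B-score within 5 SD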
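assay system = CHO-K1 cells stably expressing KCNQ1 | medium = assay buffer, equal DMSO in all wells | timing = 37 °C overnight plating, 90-min dark dye load, 20-min compound pretreatment | measured by = kinetic FluxOR thallium fluorescence, 10-s 1-Hz baseline, 110-s post-stimulus read | measure = fluorescence change relative to baseline, converted to B score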
KCNK9 inh conf – human KCNK9 inhibitor confirmation; shares compounds with KCNK9 block; HEK293 KCNK9 cells, FluxOR thallium flux fluorescence; inhibition, % at 10 µM; actives 43% (n = 4,900); AID 492992;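 active means thallium signal inhibited by more than 5 SD of the compound-free buffer control wells, on both duplicate plates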
Kir2-1 spec – tests whether KCNK9 modulators also affect mouse Kir2.1. shares compounds with KCNK9 block. Kir2.1 cells, FluxOR thallium flux fluorescence. actives 4% (n = 4,900). inhibition, % at 10 µM. AID 492993;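 active means thallium signal drop more than 5 SD beyond the mean of the no-compound control wells, seen in both duplicate plates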;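 further: signal is fluorescence rise after thallium addition divided by baseline fluorescence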
HEK293 Tl ctr – non-induced cell nonspecific activity of KCNK9 modulators | inhibition, % at 10 µM | non-induced KCNK9-HEK293, FluxOR thallium flux | actives 40% (n = 4,900) | shares compounds with KCNK9 block | AID 492997;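 active means thallium signal drop beyond 5 SD of the untreated control mean, on both duplicate plates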
Hits are given with their value. Compounds with a hit are over-represented: about 4% of the library has one in this group of screens.

`Cc1ccn2c(CN3CCOCC3)c(-c3ccccc3)nc2c1` gave KCNK9 block inactive, KCNK3 block inactive, PHOSPHO1 inh inactive, KCNQ1 inh inactive, hERG protect inactive and KCNQ1 pot inactive.
`CCN(C(=O)C1CCCN(c2nc(-c3ccc(OC)cc3)no2)C1)c1ccccc1F` (configuration not stated) gave KCNK9 block inactive, KCNK3 block inactive, PHOSPHO1 inh inactive, KCNQ1 inh inactive, hERG protect inactive, KCNQ1 pot inactive, KCNK9 inh conf inactive, Kir2-1 spec inactive and HEK293 Tl ctr inactive.
Screening COc1ccc2c(c1)-c1nc(NC(=O)c3ccco3)sc1CC2 returned KCNK9 block -11, KCNK3 block inactive, PHOSPHO1 inh inactive, KCNQ1 inh inactive, hERG protect inactive, KCNQ1 pot inactive, KCNK9 inh conf 48%, Kir2-1 spec inactive and HEK293 Tl ctr inactive.
For Cc1ccccc1-c1nc2cc(NC(=O)C3CC3)ccc2o1 the results were KCNK9 block -8.7, KCNK3 block inactive, PHOSPHO1 inh inactive, KCNQ1 inh inactive, hERG protect inactive, KCNQ1 pot inactive, KCNK9 inh conf inactive, Kir2-1 spec inactive and HEK293 Tl ctr inactive.
Screening COc1ccc(CNC(=S)N/N=C/c2ccncc2)cc1 returned KCNK9 block inactive, KCNK3 block inactive, PHOSPHO1 inh inactive, KCNQ1 inh inactive, hERG protect inactive and KCNQ1 pot inactive.
For CCOC(=O)c1cc2sc(C)cc2n1CC(=O)NCCc1ccccc1 the results were KCNK9 block inactive, KCNK3 block inactive, PHOSPHO1 inh inactive, KCNQ1 inh inactive, hERG protect inactive and KCNQ1 pot inactive.
`COc1ccc(NC(=O)CCCN2C(=O)C(c3ccccc3)Oc3cccnc32)cc1OC` (configuration not stated) gave KCNK9 block inactive, KCNK3 block inactive, PHOSPHO1 inh inactive, KCNQ1 inh inactive, hERG protect inactive and KCNQ1 pot inactive.
For Cc1ccc(F)cc1CNC(=O)c1cc(COc2ccc3ncccc3c2)on1 the results were KCNK9 block inactive, KCNK3 block inactive, PHOSPHO1 inh inactive, KCNQ1 inh inactive, hERG protect inactive and KCNQ1 pot inactive.
CCOC(=O)c1c(C)[nH]c(C)c1C(=O)CSc1nc2ccccc2c(=O)n1-c1ccc(F)cc1 was read as KCNK9 block -10, KCNK3 block inactive, PHOSPHO1 inh inactive, KCNQ1 inh inactive, hERG protect inactive, KCNQ1 pot inactive, KCNK9 inh conf inactive, Kir2-1 spec inactive and HEK293 Tl ctr inactive.
For CCOC(=O)C1=C(CC)OC(N)=C(C#N)C1c1cc(OC)ccc1OC (configuration not stated) the results were KCNK9 block inactive, KCNK3 block inactive, PHOSPHO1 inh inactive, KCNQ1 inh inactive, hERG protect inactive and KCNQ1 pot inactive.
Screening CCN1C(=O)/C(=C\c2nc3ccccc3c(=O)n2CC)c2ccccc21 returned KCNK9 block inactive, KCNK3 block inactive, PHOSPHO1 inh inactive, KCNQ1 inh inactive, hERG protect inactive, KCNQ1 pot inactive, KCNK9 inh conf inactive, Kir2-1 spec inactive and HEK293 Tl ctr inactive.
Screening Cc1ccc(O)c(C(=O)c2cc(C(=O)NCCc3ccccc3)c(=O)n(CCc3ccccc3)c2)c1 returned KCNK9 block inactive, KCNK3 block inactive, PHOSPHO1 inh inactive, KCNQ1 inh 6, hERG protect inactive, KCNQ1 pot inactive, KCNK9 inh conf inactive, Kir2-1 spec inactive and HEK293 Tl ctr inactive.
Screening CCOc1ccccc1NC(=O)CSc1nnc(-c2ccco2)n1Cc1ccco1 returned KCNK9 block inactive, KCNK3 block inactive, PHOSPHO1 inh inactive, KCNQ1 inh inactive, hERG protect inactive and KCNQ1 pot inactive.
For COC(=O)CC1(C(=O)OC)Oc2ccc(Br)cc2C(=O)N1c1cc(Cl)c(Cl)cc1Cl (configuration not stated) the results were KCNK9 block -8.6, KCNK3 block inactive, PHOSPHO1 inh inactive, KCNQ1 inh inactive, hERG protect inactive, KCNQ1 pot inactive, KCNK9 inh conf 25%, Kir2-1 spec inactive and HEK293 Tl ctr 42%.
`CCCCN(C)Cc1cc(=O)oc2cc3c(cc12)CCCC3` gave KCNK9 block inactive, KCNK3 block inactive, PHOSPHO1 inh inactive, KCNQ1 inh inactive, hERG protect inactive, KCNQ1 pot inactive, KCNK9 inh conf inactive, Kir2-1 spec inactive and HEK293 Tl ctr inactive.
Screening OCC(C#CCN1CCCCC1)NCc1ccccc1 (configuration not stated) returned KCNK9 block inactive, KCNK3 block inactive, PHOSPHO1 inh inactive, KCNQ1 inh inactive, hERG protect inactive and KCNQ1 pot inactive.
`O=C(Nc1ccccc1)c1cc(S(=O)(=O)N2CCCCC2)ccc1N1CCOCC1` gave KCNK3 block inactive.
Screening CCCCCC(=O)Nc1ccccc1N1CCN(c2ccccc2)CC1 returned KCNK9 block -13, KCNK3 block -11, PHOSPHO1 inh inactive, KCNQ1 inh inactive, hERG protect inactive, KCNQ1 pot inactive, KCNK9 inh conf 49%, Kir2-1 spec inactive and HEK293 Tl ctr 36%.
Screening COC(=O)CN(c1nc(C)cc(OC)n1)S(=O)(=O)c1ccccc1 returned KCNK9 block inactive, KCNK3 block inactive, PHOSPHO1 inh inactive, KCNQ1 inh inactive, hERG protect inactive and KCNQ1 pot inactive.
`C#CCOCCOCCOCCNc1nc(N2CCN(C(=O)[C@H](CCCCN)n3cc(CN)nn3)CC2)nc(N2CCN(C(=O)[C@H](CCC(=O)O)n3cc(CN)nn3)CC2)n1` gave KCNK3 block inactive.
CN1N=C(c2ccc(Cl)cc2)CC(c2ccc(Cl)cc2)C1=O (configuration not stated) was read as KCNK9 block -11, KCNK3 block inactive, PHOSPHO1 inh inactive, KCNQ1 inh inactive, hERG protect inactive, KCNQ1 pot inactive, KCNK9 inh conf 38%, Kir2-1 spec inactive and HEK293 Tl ctr 40%.
Screening COc1ccccc1NC(=O)C(=O)N/N=C/c1cccs1 returned KCNK9 block inactive, KCNK3 block inactive, PHOSPHO1 inh inactive, KCNQ1 inh inactive, hERG protect inactive and KCNQ1 pot inactive.
`Brc1ccccc1-c1nnc2sc(Cc3ccccc3)nn12` gave KCNK9 block -15, KCNK3 block inactive, PHOSPHO1 inh inactive, KCNQ1 inh inactive, hERG protect inactive, KCNQ1 pot inactive, KCNK9 inh conf 36%, Kir2-1 spec inactive and HEK293 Tl ctr 26%.
